These results are taken from ChEMBL document CHEMBL2057113, “Modern phenotypic drug discovery is a viable, neoclassic pharma strategy” (J Med Chem, 2012).

The nature of series [1]: Toxicity in endothelial precursor cells co-cultured with stromal precursor ADSC cells by total nuclei count detection based phenotypic drug discovery based assay. The essentials: (§1)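 384-well coculture of endothelial colony-forming cells (ECFC) with adipose-derived stromal cells (ADSC) at 37 °C, 5% CO2. Screening at 2 μM single point on CD31-positive cord area; actives retested in 10-point dose response, with CD31 cord area as cord formation read-out and total nuclei count as cytotoxicity read-out.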

In another series the target is Gamma-secretase. Nature of the series: Inhibition of human gamma secretase expressed in HEK293 cells coexpressing human APP by soluble beta-APP detection based ELISA. Format: cell-based. The essentials:
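HEK293 cells expressing recombinant human APP; soluble APPsβ production measured by ELISA with a mouse monoclonal antibody to the β-secretase neoepitope of hAPP.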
(In general: In an ELISA, binding on a coated surface is turned into a signal by an enzyme label.)

Series [2] is described as follows: Inhibition of endothelial cord area formation in endothelial precursor cells by CD31 cord area detection based phenotypic drug discovery based assay. Format: functional. The essentials:
as §1

Another series deals with Beta-secretase 1 (Homo sapiens, UniProt P56817). Nature of the series: Inhibition of human BACE1 using BACE1-IgG construct by labeled substrate hydrolysis detection assay. The essentials: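 Soluble human BACE activity: purified BACE-IgG ectodomain construct hydrolyzing a labeled peptide substrate.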
Series [3] addresses Gamma-secretase (Homo sapiens) (UniProt Q96BI3+Q9NZ42+Q8WW43+P49768+Q92542+P49810). The series is described as follows: Inhibition of human gamma secretase-expressed in HEK293 co-expressing human Notch-1 cells assessed as effect on enzyme-mediated Notch-1 processing up to 5 uM. The class given is cell-based. The essentials: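 HEK293 cells expressing a human Notch-1 construct lacking the extracellular ligand-binding domain (analogous to constitutively active mouse NotchΔE); γ-secretase cleavage detected with a mouse monoclonal antibody to the γ-secretase neoepitope of human Notch-1; tested up to 5 μM.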

Series [4] can be described thus: Inhibition of cell migration in endothelial precursor cells by Oris cell migration kit based phenotypic drug discovery based assay. Format: functional.
For the next series, the system named is HEK293. The series is described as follows: Inhibition of ACC expressed in HEK293 cells assessed as effect on incorporation of [14C]acetate into triacylglycerol. To be noted: Homo sapiens. Format: cell-based. A digest of the protocol: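 HEK293 cells moved from growth medium (DMEM, 10% FBS) into Opti-MEM containing compound in 0.2% DMSO for 1 h, then labeled with 30 μM [14C]acetate for 4 h. Cells washed, dissolved in Triton X-100 (0.175%) with basic ethanol/isopropanol at room temperature; labeled triacylglycerol extracted into heptane and counted by liquid scintillation.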

The nature of series [5]: Toxicity in human HeLa cells assessed as cell cycle arrest at G2M phase by flow cytometry based phenotypic drug discovery based assay. A general note: In flow cytometry, cells or beads pass a laser one at a time.
Series [6] relates to U-87 MG. Nature of the series: In-vivo inhibition of angiogenesis in human U87MG cells xenografted in athymic nude Harlan mouse at 30 mg/kg, sc dosed twice daily for 3 days measured 3 days post dose by fluorescence microscopy. Format: functional, organism-based. Also noted: dose 30 mg/kg. The note with it: U-87MG ATCC. A digest of the protocol: (§2)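 U87MG glioblastoma cells mixed 1:1 with Matrigel, 5.0 × 10^6 cells injected subcutaneously into right rear flank of female athymic nude mice; grown to mean 250 mm3, randomized by tumor volume and body weight (10/group). Dosing twice daily for 3 days: sc in 100% peanut oil, or oral gavage in 10% acacia. Tumors excised, zinc-Tris fixed, paraffin sectioned at 4 μm.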

In series [7] the test system is U-87 MG. The series is described as follows: In-vivo inhibition of angiogenesis in human U87MG cells xenografted in athymic nude Harlan mouse at 10 mg/kg oral gavage dosed twice daily for 3 days measured 3 days post dose by fluorescence microscopy. The note with it: U-87MG ATCC. The class given is functional, organism-based. Also noted: dose 10 mg/kg. The essentials:
as §2
(In xenograft studies the graft and the host belong to different species.)

Structures can show the parent of a compound that is named as a salt. Activity calls are given as the source filed them. The rule behind the calls is not given here.

What is called IC50 is the concentration that inhibits the measured activity by half. A word on the EC50: it is the concentration at which the effect is half-maximal.

Sequence of Beta-secretase 1 (P56817 whole entry, the tested form may be a part): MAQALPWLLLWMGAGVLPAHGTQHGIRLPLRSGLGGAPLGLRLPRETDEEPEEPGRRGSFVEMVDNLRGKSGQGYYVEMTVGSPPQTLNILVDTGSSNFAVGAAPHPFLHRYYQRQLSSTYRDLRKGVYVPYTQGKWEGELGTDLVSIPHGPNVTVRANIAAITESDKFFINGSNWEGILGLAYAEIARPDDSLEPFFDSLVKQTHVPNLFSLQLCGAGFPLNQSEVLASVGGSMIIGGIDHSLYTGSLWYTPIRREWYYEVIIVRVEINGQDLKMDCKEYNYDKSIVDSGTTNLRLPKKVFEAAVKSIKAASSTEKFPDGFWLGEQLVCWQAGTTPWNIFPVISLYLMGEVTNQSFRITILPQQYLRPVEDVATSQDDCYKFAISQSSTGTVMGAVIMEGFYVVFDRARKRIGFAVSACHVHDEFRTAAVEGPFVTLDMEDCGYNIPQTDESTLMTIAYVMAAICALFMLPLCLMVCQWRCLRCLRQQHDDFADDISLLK

As to `Cc1ccc(OCC(=O)N[C@H]2c3cc(NC(=O)COc4ccc(C#N)cc4C)ccc3C[C@@H]2O)cc1`, the IC50 in series [1] was over 10 µM; on Gamma-secretase, over 5 µM; in series [2], 0.022 µM; on Beta-secretase 1, 0.142 µM. The inhibition result in series [3] is “inactive”.
With `CCNC(=O)Nc1sc2ccccc2c1C(=O)N1CCC2(CC1)CC(=O)c1cc(-c3nccs3)ccc1O2`, the 50% effective concentration (EC50) was over 10 µM in series [1], 0.041 µM in series [2] and over 10 µM in series [5]. Moreover, 13 µM corresponded to half-maximal inhibition in [4] (IC50). The inhibition entry with HEK293 is “Active”.
For `CNC(=O)c1cc(Oc2ccc(NC(=O)Nc3ccc(Cl)c(C(F)(F)F)c3)cc2)ccn1` [SORAFENIB TOSYLATE], the EC50 is 5.46 µM in series [1] and over 10 µM in series [5]. Further, the IC50 in series [4] was 16.7 µM; in series [2], 0.00421 µM.
As for `Cc1ccc(OCC(=O)N[C@H]2c3cc(NC(=O)[C@@H](C)Oc4ccc(C#N)cc4C)ccc3C[C@@H]2O)cc1` (mixture of isomers), the EC50 is over 10 µM in series [1], 0.021 µM in series [2] and over 10 µM in series [5]. Moreover, in [4], the IC50 is over 40 µM. In the series on U-87 MG [6], the inhibition result was “Active”. In series [3], the inhibition entry is “inactive”.
For `CCN(CC)CCNC(=O)c1c(C)[nH]c(/C=C2\C(=O)Nc3ccc(F)cc32)c1C` [SUNITINIB], the EC50 in series [1] and in series [5] was over 10 µM each time. In addition, the values for the IC50 in [4] and in series [2] were 13.6 µM and 0.0096 µM, respectively. Also, the inhibition result in the series on U-87 MG [7] was “Active”.
Take `Cc1ccc(OCC(=O)N[C@@H]2c3cc(NC(=O)COc4ccc(C#N)cc4C)ccc3C[C@@H]2O)cc1`: the IC50 in series [1] was over 10 µM; against Gamma-secretase, over 5 µM; in [2] it was 9.1 µM; against Beta-secretase 1, 45.6 µM. The inhibition result in series [3] is “inactive”.
In the same order, the values of `Cc1ccc(OCC(=O)N[C@H]2c3cc(NC(=O)COc4ccc(C#N)cc4C)ccc3C[C@H]2O)cc1` are over 10 µM, over 5 µM, 1.45 µM, 4 µM and “inactive”.
Take `Cc1ccc(OCC(=O)N[C@@H]2c3cc(NC(=O)COc4ccc(C#N)cc4C)ccc3C[C@H]2O)cc1`: the IC50 in series [1] is over 10 µM; against Gamma-secretase it was over 5 µM; in series [2] it was 2.5 µM; against Beta-secretase 1, 13.6 µM. Further, in [3], the inhibition entry is “inactive”.
